From ChEMBL document CHEMBL4038333, “Nonacidic Farnesoid X Receptor Modulators” (J Med Chem, 2017)
Values belong to the compound of their own block, whether it stands above or below them. The source made the active and inactive calls. The rule behind the calls is not given here.

What was measured:
[1] = target: T1, Bile acid receptor (Homo sapiens) (UniProt Q96RI1); test: Transactivation of human FXR expressed in human HeLa cells co-expressing BSEP at 3 uM after 24 hrs by dual-glo luciferase reporter gene assay relative to GW4064; assay type: cell-based
T1 sequence (whole entry): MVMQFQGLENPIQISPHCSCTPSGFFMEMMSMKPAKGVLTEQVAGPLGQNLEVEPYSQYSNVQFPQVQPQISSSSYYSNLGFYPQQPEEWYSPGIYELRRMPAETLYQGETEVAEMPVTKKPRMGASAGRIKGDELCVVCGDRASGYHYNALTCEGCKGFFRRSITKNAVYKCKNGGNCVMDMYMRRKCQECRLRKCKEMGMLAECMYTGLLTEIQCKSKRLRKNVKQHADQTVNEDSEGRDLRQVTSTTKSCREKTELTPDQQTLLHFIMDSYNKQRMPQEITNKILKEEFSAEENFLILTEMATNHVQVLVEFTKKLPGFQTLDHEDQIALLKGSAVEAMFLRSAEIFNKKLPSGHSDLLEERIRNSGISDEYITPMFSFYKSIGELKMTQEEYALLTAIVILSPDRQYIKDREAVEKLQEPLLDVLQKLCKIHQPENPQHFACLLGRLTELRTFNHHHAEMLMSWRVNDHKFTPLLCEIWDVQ
How it was run: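 Full-length FXR reporter gene assay with constitutively expressed hFXR and hRXR, plus renilla luciferase for normalization and toxicity control. Maximum relative activation is expressed against the reference agonist at 3 µM, set as 100%.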

[2] = target: T2, Bile acid receptor (Homo sapiens, UniProt Q96RI1); test: Transactivation of human FXR expressed in human HeLa cells co-expressing BSEP after 24 hrs by dual-glo luciferase reporter gene assay; assay type: cell-based
T2 sequence (Q96RI1 whole entry): T1 sequence (whole entry)
How it was run: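 Full-length reporter system with constitutive expression of hFXR and hRXR. A constitutive Renilla luciferase served for normalization and as a toxicity control. Maximum relative activation was expressed against a reference FXR agonist at 3 µM, set as 100%.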

[3] = species on record: Rattus norvegicus; test: Displacement of [3H]Ro15-4513 from GABAa receptor in Sprague-Dawley rat cerebral cortical membranes up to 10 uM after 1 hr by scintillation counting
[4] = Lipophilicity, logD of compound at pH 7.4 by LC-MS analysis; assay type: physicochemical; conditions: buffer
[5] = test system: HepG2; test: Cytotoxicity against human HepG2 cells at 50 uM after 48 hrs by WST-1 assay; assay type: cell-based; conditions: hepg2, 48 h
How it was run: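 HepG2 hepatocarcinoma cells were tested for viability by WST-1 (water-soluble tetrazolium) assay, with concentrations up to 100 µM.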

Compound: Clc1ccc2nc(-c3cccs3)c(NCc3ccccc3)n2c1
max activation [1]: 26% | EC50 ([2]; read-out: EC50): 160 nM

Compound: Cc1ccc2nc(-c3ccccc3)c(NCc3ccccc3)n2c1
max activation [1]: 16% | EC50 ([2]; read-out: EC50): 280 nM

Compound: c1ccc(CNc2c(-c3cccs3)nc3ccccn23)cc1
max activation [1]: 14% | EC50 ([2]; read-out: EC50): 4000 nM

Compound: Cc1ccc(-c2nc3ccc(C)cn3c2NCc2ccccc2)cc1
max activation [1]: 14% | EC50 ([2]; read-out: EC50): 130 nM

Compound: Fc1ccc2nc(-c3cccs3)c(NCc3ccccc3)n2c1
max activation [1]: inactive | EC50 ([2]; hela): Not Active

Compound: COc1ccc(-c2nc3ccc(C)cn3c2NCc2ccccc2)cc1OC
max activation [1]: 16% | EC50 ([2]; read-out: EC50): 910 nM

Compound: Cc1ccc2nc(-c3ccc(Br)cc3)c(NCc3ccccc3)n2c1
max activation [1]: 14% | EC50 ([2]; read-out: EC50): 430 nM

Compound: Cc1ccc2nc(-c3cccc(Cl)c3)c(NCc3ccccc3)n2c1
max activation [1]: 20% | EC50 ([2]; read-out: EC50): 16 nM

Compound: Cc1ccc2nc(-c3nc(C)cs3)c(NCc3ccccc3)n2c1
max activation [1]: 19% | EC50 ([2]; read-out: EC50): 220 nM

Compound: FC(F)(F)c1ccc2nc(-c3cccs3)c(NCc3ccccc3)n2c1
max activation [1]: 14% | EC50 ([2]; read-out: EC50): 460 nM

Compound: Cc1ccc2nc(-c3ccc4ccccc4c3)c(NCc3ccccc3)n2c1
max activation [1]: 18% | EC50 ([2]; read-out: EC50): 210 nM

Compound: Cc1ccc2nc(-c3ccsc3)c(NCc3ccccc3)n2c1
max activation [1]: 17% | EC50 ([2]; read-out: EC50): 830 nM

Compound: Brc1ccc2nc(-c3cccs3)c(NCc3ccccc3)n2c1
max activation [1]: 14% | EC50 ([2]; read-out: EC50): 500 nM

Compound: Cc1ccc2nc(-c3cccs3)c(N[C@@H](C)c3ccccc3)n2c1
max activation [1]: 12% | EC50 ([2]; read-out: EC50): 1300 nM

Compound: Cc1cccc(-c2nc3ccc(C)cn3c2NCc2ccccc2)c1
max activation [1]: 14% | EC50 ([2]; read-out: EC50): 180 nM

Compound: Cc1ccc2nc(-c3cc(Cl)ccn3)c(NCc3ccccc3)n2c1
max activation [1]: 27% | EC50 ([2]; read-out: EC50): 1.5 nM

inhibition [3]: inactive
Compound: Cc1ccc2nc(-c3ccccn3)c(NCc3ccccc3)n2c1
max activation [1]: 19%

Compound: Cc1ccc2nc(-c3cccc(Cl)n3)c(NCc3ccccc3)n2c1
max activation [1]: 31% | EC50 ([2]; read-out: EC50): 80 nM

Compound: O=C(O)c1ccn2c(NCc3ccccc3)c(-c3cccs3)nc2c1
max activation [1]: inactive | EC50 ([2]; hela): Not Active

Compound: c1ccc(CNc2c(-c3cccs3)nc3ccc(-c4ccccc4)cn23)cc1
max activation [1]: 17% | EC50 ([2]; read-out: EC50): 200 nM

Compound: Cc1ccc2nc(CCc3ccccc3)c(NCc3ccccc3)n2c1
max activation [1]: 12% | EC50 ([2]; read-out: EC50): 310 nM

Compound: Cc1ccc2nc(-c3ccc(-c4ccccc4)cc3)c(NCc3ccccc3)n2c1
max activation [1]: 17% | EC50 ([2]; read-out: EC50): 81 nM

Compound: Cc1ccc2nc(/C=C/c3ccccc3)c(NCc3ccccc3)n2c1
max activation [1]: 13% | EC50 ([2]; read-out: EC50): 1160 nM

Compound: Cc1ccc2nc(-c3cccs3)c(NCCCCc3ccccc3)n2c1
max activation [1]: 17% | EC50 ([2]; read-out: EC50): 750 nM

Compound: CC[C@H]1[C@@H](O)[C@@H]2[C@H](CC[C@]3(C)[C@@H]([C@H](C)CCC(=O)O)CC[C@@H]23)[C@@]2(C)CC[C@@H](O)C[C@@H]12 [OBETICHOLIC ACID]
logD ([4]; read-out: logD): 0.81 | Activity [5]: Toxic

Compound: Cc1ccc2nc(-c3ccc(Cl)c(Cl)c3)c(NCc3ccccc3)n2c1
max activation [1]: 19% | EC50 ([2]; read-out: EC50): 24 nM

Compound: Cc1ccc2nc(Cc3ccccc3)c(NCc3ccccc3)n2c1
max activation [1]: inactive | EC50 ([2]; hela): Not Active

Compound: Cc1ccc2nc(-c3ccc(Cl)cn3)c(NCc3ccccc3)n2c1
max activation [1]: 46% | EC50 ([2]; read-out: EC50): 7.4 nM

logD ([4]; read-out: logD): 1.01
Compound: CC(C)c1onc(-c2c(Cl)cccc2Cl)c1COc1ccc(/C=C/c2cccc(C(=O)O)c2)c(Cl)c1
Activity [5]: Toxic

Compound: Cc1ccc2nc(-c3ccc(Cl)cc3)c(NCc3ccccc3)n2c1
max activation [1]: 14% | EC50 ([2]; read-out: EC50): 240 nM

Compound: Cc1ccc2nc(-c3cccs3)c(NCc3ccccc3)n2c1
max activation [1]: 15% | EC50 ([2]; read-out: EC50): 540 nM

Compound: Cc1ccc2nc(-c3cccs3)c(Cc3ccccc3)n2c1
max activation [1]: 12% | EC50 ([2]; read-out: EC50): 810 nM

Compound: Cc1ccc2nc(-c3ccco3)c(NCc3ccccc3)n2c1
max activation [1]: 17% | EC50 ([2]; read-out: EC50): 560 nM

Compound: C[C@H](CCC(=O)O)[C@H]1CC[C@H]2[C@@H]3[C@H](O)C[C@@H]4C[C@H](O)CC[C@]4(C)[C@H]3CC[C@]12C [CHENODIOL]
logD [4]: 0.53

Compound: Cc1ccc2nc(-c3ccc(F)c(Cl)c3)c(NCc3ccccc3)n2c1
max activation [1]: 54% | EC50 ([2]; read-out: EC50): 26 nM

Compound: Cc1ccc2nc(-c3cccs3)c(NCCCc3ccccc3)n2c1
max activation [1]: 18% | EC50 ([2]; read-out: EC50): 230 nM

Compound: Cc1ccc2nc(-c3cccs3)c(N[C@H](C)c3ccccc3)n2c1
max activation [1]: 14% | EC50 ([2]; read-out: EC50): 3200 nM

Compound: Cc1ccc2nc(C3CCCCC3)c(NCc3ccccc3)n2c1
max activation [1]: inactive | EC50 ([2]; hela): Not Active

Compound: Cc1ccc2nc(-c3ccncc3)c(NCc3ccccc3)n2c1
max activation [1]: 15% | EC50 ([2]; read-out: EC50): 2000 nM

Compound: Cc1ccc2nc(-c3ccoc3)c(NCc3ccccc3)n2c1
max activation [1]: 16% | EC50 ([2]; read-out: EC50): 1900 nM

Compound: Cc1cccc2nc(-c3cccs3)c(NCc3ccccc3)n12
max activation [1]: inactive | EC50 ([2]; hela): Not Active

Compound: Cc1ccc2nc(-c3cnccn3)c(NCc3ccccc3)n2c1
max activation [1]: 18% | EC50 ([2]; read-out: EC50): 1200 nM

Compound: COc1ccc(CNc2c(-c3cccs3)nc3ccc(C)cn23)cc1
max activation [1]: 14% | EC50 ([2]; read-out: EC50): 170 nM

Compound: COc1cccc(-c2nc3ccc(C)cn3c2NCc2ccccc2)c1
max activation [1]: 16% | EC50 ([2]; read-out: EC50): 250 nM

Compound: Cc1ccc(CNc2c(-c3cccs3)nc3ccc(C)cn23)cc1
max activation [1]: 14% | EC50 ([2]; read-out: EC50): 220 nM

Compound: Cc1ccc2nc(-c3ccc(F)cc3)c(NCc3ccccc3)n2c1
max activation [1]: 21% | EC50 ([2]; read-out: EC50): 170 nM

Compound: CCc1ccn2c(NCc3ccccc3)c(-c3cccs3)nc2c1
max activation [1]: 16% | EC50 ([2]; read-out: EC50): 1200 nM

Compound: Cc1ccc2nc(-c3ccccc3C)c(NCc3ccccc3)n2c1
max activation [1]: 35% | EC50 ([2]; read-out: EC50): 260 nM

Compound: Cc1ccc2nc(-c3ccc4c(c3)OCCO4)c(NCc3ccccc3)n2c1
max activation [1]: 15% | EC50 ([2]; read-out: EC50): 170 nM

Compound: Cc1ccc2nc(-c3cccn3C)c(NCc3ccccc3)n2c1
max activation [1]: 17% | EC50 ([2]; read-out: EC50): 1100 nM

Compound: COc1ccc(-c2nc3ccc(C)cn3c2NCc2ccccc2)cc1
max activation [1]: 16% | EC50 ([2]; read-out: EC50): 1270 nM

Compound: Cc1ccc2nc(-c3cccs3)c(NCCc3ccccc3)n2c1
max activation [1]: 12% | EC50 ([2]; read-out: EC50): 1000 nM

Compound: COc1ccc2nc(-c3cccs3)c(NCc3ccccc3)n2c1
max activation [1]: 18% | EC50 ([2]; read-out: EC50): 830 nM

Compound: Cc1ccc2nc(-c3cccnc3)c(NCc3ccccc3)n2c1
max activation [1]: 17% | EC50 ([2]; read-out: EC50): 520 nM

Compound: c1ccc(CNc2c(-c3cccs3)nc3cnccn23)cc1
max activation [1]: inactive | EC50 ([2]; hela): Not Active

Compound: Cc1ccc2nc(-c3ccccc3Cl)c(NCc3ccccc3)n2c1
max activation [1]: inactive | EC50 ([2]; hela): Not Active
